Entries after “also recorded” stand apart in the source; their conditions may differ. Read-outs that look alike come from different tables or passages of the source.
Key:
[1] = molecular target: uPAR·uPA interaction (uPAR binding to uPAATF) (Homo sapiens, UniProt Q03405); assay: Microtiter-based ELISA, uPAR binding to immobilized uPAATF; conditions: for activity in the ELISA at single concentration: 50 μM; for concentration-dependent inhibition of uPAR binding to uPAATF (ELISA): serial dilutions
Procedure, shortened: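 Microtiter wells coated with uPAATF (purified by SP Sepharose […] exchange). Blocking used a 1:1 mix of Superblock in PBS with 0.04 M NaH₂PO₄/0.3 M NaCl buffer. uPAR binding was tested against serial dilutions of test compound. After incubation and washes, bound uPAR was detected with biotinylated antibody uPA1310 in 1% BSA/PBS for 1–2 h.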

[2] = molecular target: uPAR·uPA interaction (suPAR277 and uPAATF) (Homo sapiens, UniProt Q03405); assay: Surface plasmon resonance; format: binding; conditions: for SPR response with increasing concentration of compound: 5 to 100 μM
Procedure, shortened: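 uPA amino-terminal fragment was amine-coupled to a CM5 chip at about 100 RU. Soluble uPAR (residues 1–277, expressed in Drosophila S2 cells) was injected with or without test compound (5–100 μM final, 5% DMSO) in HBS-EP plus 5% DMSO. Flow was 20 μL min⁻¹, with 180 s association and 90 s dissociation, and 5 mM HCl regeneration. DMSO-only protein controls were interleaved. IC50 was estimated from the plots.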

[3] = molecular target: T1, uPAR (Homo sapiens, UniProt Q03405); assay: Direct binding of IPR-456 to uPAR by FP; conditions: 10 μM GFD
[4] = tested on: MDA-MB-231 cells; assay: Adhesion assay; format: cell-based, human
Procedure, shortened: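 Wells coated overnight at 4°C with fibronectin (15 ng μl⁻¹) or vitronectin, then blocked 1 h with 0.5% BSA/PBS. Cells were serum-starved 3 h, trypsinized, and held at 2.5×10⁵ cells ml⁻¹ in 0.1% FBS DMEM with test compound or DMSO for 90 min at 37°C. After three PBS washes, remaining adherent cells were quantified by MTT.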

[5] = tested on: MDA-MB-231 cells; assay: Invasion assay; format: cell-based, human; conditions: for number of cells able to invade through the membrane: MDA-MB-231, increasing concentration
Procedure, shortened: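 Insert undersides were coated overnight at 4°C with 30 ng μl⁻¹ fibronectin, and filters were equilibrated 2 h in serum-free medium. Cells serum-starved 4 h were seeded at 5×10⁴ in 0.1% FBS medium with compound in the upper chamber, with 10% FBS medium plus compound or DMSO below. After 16 h at 37°C, 5% CO₂, filters were methanol-fixed and hematoxylin-stained. Invaded cells were counted in ten 200× fields.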

[6] = molecular target: uPA binding to uPAR of MDA-MB-231 tumor cells (Homo sapiens, UniProt Q03405); assay: Immunofluorescence imaging of cell surface uPA and uPAR; format: cell-based
[7] = tested on: MDA-MB-231 cells lacking uPAR; assay: Invasion assay with siRNA knockdown of uPAR; format: cell-based, human; conditions: MDA-MB-231 with siRNA knockdown of uPAR
Procedure, shortened: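 Cells were transfected with uPAR siRNA, control siRNA or transfection reagent alone. After 48 h, knockdown was checked by immunoblot: 20 µg lysate on 12% SDS-PAGE, anti-uPAR probe, actin as loading control. Invasion without or with test compound then used fibronectin-coated transwells, with 0.1% FBS medium above and 10% FBS below, for 16 h at 37°C. Invaded cells were counted.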

[8] = molecular target: T1, uPAR; assay: Fluorescence polarization; format: binding
[9] = tested on: MDA-MB-231 cells; assay: Cytotoxicity / cell proliferation; format: cell-based, human
Procedure, shortened: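 MDA-MB-231 cells were exposed to test compound at the same concentrations and for the same incubation time as the transwell motility assay. MTT was added 2 h before measurement.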

[10] = tested on: MDA-MB-231 cells; assay: Wound healing assay; format: cell-based, human; conditions: MDA-MB-231, 16 h
Procedure, shortened: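 Confluent MDA-MB-231 monolayers were scratched with a pipette tip, washed, and cultured in complete medium containing test compound. The gap between wound edges was measured in three random regions immediately after wounding and at 16 h.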

[11] = tested on: MDA-MB-231 cells; assay: Transwell; format: cell-based, human
Procedure, shortened: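 Wells were fibronectin-coated (30 ng μL⁻¹, 4°C overnight). Cells serum-starved 4 h were seeded at 5×10⁴ in 0.1% FBS medium with compound or DMSO in the upper chamber, with 10% FBS RPMI-1640 plus compound or 1% DMSO below, for 8 h at 37°C. Non-migrated cells were scraped off; filters were methanol-fixed 30 min and hematoxylin-stained 1 h. Cells in ten 200× fields were counted and averaged over three independent experiments.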

[12] = read-out: IC50, inhibition of uPAATF binding to uPAR (ELISA)

T1 sequence (Q03405 23-299): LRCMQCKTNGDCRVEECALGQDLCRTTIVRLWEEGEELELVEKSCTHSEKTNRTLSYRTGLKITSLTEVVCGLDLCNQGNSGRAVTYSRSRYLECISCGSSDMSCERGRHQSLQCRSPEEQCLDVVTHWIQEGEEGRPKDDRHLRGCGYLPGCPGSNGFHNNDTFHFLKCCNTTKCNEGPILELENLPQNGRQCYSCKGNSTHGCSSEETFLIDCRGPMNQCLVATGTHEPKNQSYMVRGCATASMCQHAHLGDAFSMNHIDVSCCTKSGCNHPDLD
uPAR·uPA interaction (uPAR binding to uPAATF), sequence (Q03405 23-299): as above
uPAR·uPA interaction (suPAR277 and uPAATF), sequence (Q03405 23-299): as above
uPA binding to uPAR of MDA-MB-231 tumor cells, sequence (Q03405 23-305 limits assumed): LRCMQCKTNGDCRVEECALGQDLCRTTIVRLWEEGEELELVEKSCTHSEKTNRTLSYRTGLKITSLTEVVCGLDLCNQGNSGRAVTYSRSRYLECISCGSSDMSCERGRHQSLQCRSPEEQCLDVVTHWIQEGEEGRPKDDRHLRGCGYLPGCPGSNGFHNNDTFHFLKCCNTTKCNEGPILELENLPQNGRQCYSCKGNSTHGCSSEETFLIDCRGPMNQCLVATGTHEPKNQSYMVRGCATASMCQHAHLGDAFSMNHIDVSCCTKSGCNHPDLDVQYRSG

Compound: CC1CCN(c2cc(Nc3ccc(C(=O)O)cc3)c3c4c(onc24)-c2ccccc2C3=O)CC1 [IPR-808]
- activity in the ELISA at single concentration [1]: strong activity
- IC50 [1, 12]: 30 µM
- concentration-dependent inhibition of uPAR binding to uPAATF (ELISA) [1]: concentration-dependent inhibition

Compound: CC1CC(C)CN(c2cc(NCCC(=O)O)c3c4c(onc24)-c2ccccc2C3=O)C1 (stereo not shown) [IPR-763]
- IC50 estimated from SPR plots, compared with ELISA [2]: nearly identical to those observed in the ELISA
- SPR response with increasing concentration of compound [2]: concentration-dependent decrease in the response
- activity in the ELISA at single concentration [1]: strong activity
- IC50 [1, 12]: 20 µM
- concentration-dependent inhibition of uPAR binding to uPAATF (ELISA) [1]: concentration-dependent inhibition

Compound: CC1CC(C)CN(c2cc(Nc3ccccc3C(=O)O)c3c4c(onc24)-c2ccccc2C3=O)C1 (stereo not shown) [IPR-456, 2-((3-(3,5-Dimethylpiperidin-1-yl)-6-oxo-6H-anthra[1,9-cd]isoxazol-5-yl)amino)benzoic acid]
- change of polarization with increasing uPAR in the presence of GFD [3]: no increase in the polarization was detected
- effect on cell adhesion ([4]; fibronectin-coated wells): no effect on cell adhesion
- effect on cell adhesion ([4]; vitronectin-coated wells): no effect on cell adhesion
- inhibition of invasion ([5]; MDA-MB-231): about 60%
- number of cells able to invade through the membrane [5]: concentration-dependent reduction
- IC50 [6]: 8 µM
- uPAR immunostaining at the cell surface ([6]; MDA-MB-231): no change in the immunostaining pattern of uPAR
- uPA staining at the cell surface ([6]; MDA-MB-231, compound added 30 min prior to immunostaining): significant concentration-dependent reduction of uPA staining
- effect on invasion of cells lacking uPAR [7]: no effect on invasion
- Ki [8]: 0.14 µM
- concentration-dependent displacement of GFD-FAM ([8]; 0.78 μM to 100 μM): displace GFD-FAM in a concentration-dependent manner
- inhibition / binding in initial FP screen ([8]; single concentration of 50 μM): highest inhibition
- concentration-dependent inhibition of uPAR binding to uPAATF (ELISA) [1]: complete concentration-dependent inhibition
- toxicity within the timeframe of the invasion experiment ([9]; MDA-MB-231, 200 μM): minimal toxicity
- toxicity within the timeframe of the invasion experiment ([9]; MDA-MB-231, up to 100 μM): no toxicity
- cytotoxicity in the migration assays ([9]; same concentrations and incubation time as migration assays): Neither assay exhibited any cell cytotoxicity
- effect on migration (wound healing) [10]: little effect on migration
- effect on migration (Boyden chamber) [11]: blocked migration very weakly

Compound: O=C(O)c1cccc(Nc2cc(N3CCCCCC3)c3noc4c3c2C(=O)c2ccccc2-4)c1 [IPR-803, 3-((3-(Azepan-1-yl)-6-oxo-6H-anthra[1,9-cd]isoxazol-5-yl)amino)benzoic acid]
- IC50 [2]: 10 µM
- IC50 estimated from SPR plots, compared with ELISA [2]: nearly identical to those observed in the ELISA
- SPR response with increasing concentration of compound [2]: concentration-dependent decrease in the response
- number of cells able to invade through the membrane [5]: concentration-dependent reduction
- IC50 [1]: 10 µM
- activity in the ELISA at single concentration [1]: strong activity
- concentration-dependent inhibition of uPAR binding to uPAATF (ELISA) [1]: concentration-dependent inhibition
- effect on cell proliferation / cytotoxicity ([9]; MDA-MB-231, increasing concentration): concentration dependent inhibition of MDA-MB-231 cell proliferation; also recorded: some cytotoxicity

Source: paper PMC3220747 (ACS chemical biology, 2011)
